According to ChEMBL document CHEMBL4613280, “Development of Pyrazolo[3,4-d]pyrimidine Kinase Inhibitors as Potential Clinical Candidates for Glioblastoma Multiforme” (ACS Med Chem Lett, 2020):
Active and inactive are the calls of the source. No cut-off for these calls is given here.

Tests used:
Homo sapiens [1] = species: Homo sapiens; assay: Induction of apoptotic death in human GIN8 cells assessed as nuclear fragmentation at 12.5 uM measured after 48 hrs by Hoechst 33342/propidium iodide staining based fluorescence microscopy analysis; type: functional, cell-based
Procedure, shortened: (§1)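 Cells dosed 48 h with 12.5 μM inhibitor, with 70% ethanol or DMEM (negative) as controls. Nuclei then double-stained with Hoechst 33342 and propidium iodide and examined by fluorescence microscopy.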

Homo sapiens [2] = species: Homo sapiens; assay: Induction of necrosis in human GIN28 cells assessed as induction of nuclear membrane permeability at 12.5 uM measured after 48 hrs by Hoechst 33342/propidium iodide staining based fluorescence microscopy analysis; type: functional, cell-based; procedure, shortened: as §1
[3] = Cytotoxicity against human GIN28 cells derived from invasive region of GBM patient assessed as reduction in cell viability measured after 48 hrs by Prestoblue assay; type: functional, cell-based
Procedure, shortened: (§2)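 Compounds diluted in DMEM containing 10% FBS and applied for 48 h. Viability read by PrestoBlue. IC50 calculated from three independent experiments, mean ± SE. Two-way ANOVA with Dunnett's multiple comparisons test.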

Homo sapiens [4] = species: Homo sapiens; assay: Induction of apoptotic death in human GIN8 cells assessed as presence of apoptotic bodies at 12.5 uM measured after 48 hrs by Hoechst 33342/propidium iodide staining based fluorescence microscopy analysis; type: functional, cell-based; procedure, shortened: as §1
Homo sapiens [5] = species: Homo sapiens; assay: Induction of apoptotic death in human GIN28 cells assessed as […] at 12.5 uM measured after 48 hrs by Hoechst 33342/propidium iodide staining based fluorescence microscopy analysis; type: functional, cell-based; procedure, shortened: as §1
[6] = Additive cytotoxicity against human GIN28 cells assessed as combination index measured after 48 hrs in presence of 2-[[4-(2-phenylethylamino)-1-[styryl]pyrazolo[3,4-d]pyrimidin-6-yl]amino]ethanol by Chou-Talalay assay; type: functional
Procedure, shortened: (§3)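 Each drug pair dosed at a 1:1 molar ratio on the GBM lines and incubated 48 h. CI computed from three independent IC50 experiments (n = 3), reported as mean ± SD.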

Homo sapiens [7] = species: Homo sapiens; assay: Induction of apoptotic death in human GCE28 cells assessed as nuclear fragmentation at 12.5 uM measured after 48 hrs by Hoechst 33342/propidium iodide staining based fluorescence microscopy analysis; type: functional, cell-based; procedure, shortened: as §1
[8] = Apparent water solubility of the compound in PBS formulated with 900 ug/ml of polymer Pluronic F-68 at 100 ug/ml by UV-Visible spectral analysis; type: physicochemical; details: buffer
Homo sapiens [9] = species: Homo sapiens; assay: Cytotoxicity against human GIN28 cells assessed as reduction in cell viability at 5 ug/ml measured after 48 hrs using PVPVA-formulated compound by Prestoblue assay; type: functional, cell-based
Procedure, shortened: (§4)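 Inhibitor either dissolved in DMSO, inkjet-printed into polymer, or suspended in PBS, then diluted in DMEM. Polymer-alone and untreated controls included. Viability read by PrestoBlue after 48 h, mean ± SD.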

Homo sapiens [10] = species: Homo sapiens; assay: Induction of apoptotic death in human GIN28 cells assessed as nuclear fragmentation at 12.5 uM measured after 48 hrs by Hoechst 33342/propidium iodide staining based fluorescence microscopy analysis; type: functional, cell-based; procedure, shortened: as §1
Homo sapiens [11] = species: Homo sapiens; assay: Cytotoxicity against human GIN8 cells assessed as reduction in cell viability at 5 ug/ml measured after 48 hrs using Pluronic-F68-formulated compound by Prestoblue assay; type: functional, cell-based; procedure, shortened: as §4
Homo sapiens [12] = species: Homo sapiens; assay: Induction of necrosis in human GIN8 cells assessed as induction of nuclear membrane permeability at 12.5 uM measured after 48 hrs by Hoechst 33342/propidium iodide staining based fluorescence microscopy analysis; type: functional, cell-based; procedure, shortened: as §1
[13] = Cytotoxicity against human GIN8 cells derived from invasive region of GBM patient assessed as reduction in cell viability measured after 48 hrs by Prestoblue assay; type: functional, cell-based; procedure, shortened: as §2
Homo sapiens [14] = species: Homo sapiens; assay: Cytotoxicity against human GIN8 cells assessed as reduction in cell viability at 5 ug/ml measured after 48 hrs using PVPVA-formulated compound by Prestoblue assay; type: functional, cell-based; procedure, shortened: as §4
Homo sapiens [15] = species: Homo sapiens; assay: Induction of apoptotic death in human GCE28 cells assessed as presence of apoptotic bodies at 12.5 uM measured after 48 hrs by Hoechst 33342/propidium iodide staining based fluorescence microscopy analysis; type: functional, cell-based; procedure, shortened: as §1
Homo sapiens [16] = species: Homo sapiens; assay: Cytotoxicity against human GCE28 cells assessed as cell viability at 5 ug/ml measured after 48 hrs using compound suspended in PBS by Prestoblue assay; type: functional, cell-based; procedure, shortened: as §4
Homo sapiens [17] = species: Homo sapiens; assay: Cytotoxicity against human GIN28 cells assessed as reduction in cell viability at 5 ug/ml measured after 48 hrs using Tween 80-formulated compound by Prestoblue assay; type: functional, cell-based; procedure, shortened: as §4
Homo sapiens [18] = species: Homo sapiens; assay: Induction of apoptotic death in human GIN8 cells assessed as […] at 12.5 uM measured after 48 hrs by Hoechst 33342/propidium iodide staining based fluorescence microscopy analysis; type: functional, cell-based; procedure, shortened: as §1
Homo sapiens [19] = species: Homo sapiens; assay: Cytotoxicity against human GIN28 cells assessed as reduction in cell viability at 5 ug/ml measured after 48 hrs using Pluronic-F68-formulated compound by Prestoblue assay; type: functional, cell-based; procedure, shortened: as §4
Homo sapiens [20] = species: Homo sapiens; assay: Cytotoxicity against human GIN8 cells assessed as reduction in cell viability at 5 ug/ml measured after 48 hrs using compound dissolved in DMSO by Prestoblue assay; type: functional, cell-based; procedure, shortened: as §4
Homo sapiens [21] = species: Homo sapiens; assay: Induction of apoptotic death in human GCE28 cells assessed as […] at 12.5 uM measured after 48 hrs by Hoechst 33342/propidium iodide staining based fluorescence microscopy analysis; type: functional, cell-based; procedure, shortened: as §1
Homo sapiens [22] = species: Homo sapiens; assay: Cytotoxicity against human GCE28 cells assessed as reduction in cell viability at 5 ug/ml measured after 48 hrs using PVPVA-formulated compound by Prestoblue assay; type: functional, cell-based; procedure, shortened: as §4
[23] = Synergistic cytotoxicity against human GIN28 cells assessed as combination index measured after 48 hrs in presence of 3-(4-chlorophenyl)-1-(2-chloro-2-phenylethyl)pyrazolo[3,4-d]pyrimidin-4-amine by Chou-Talalay assay; type: functional; procedure, shortened: as §3
Homo sapiens [24] = species: Homo sapiens; assay: Induction of apoptosis in human GIN8 cells assessed as increase in caspase 3/7 activation at 12.5 uM measured after 48 hrs by CellEvent caspase 3/7 probe based fluorescence analysis; type: functional, cell-based
Procedure, shortened: (§5)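 Cells exposed 48 h to compounds diluted in 10% FBS DMEM. Activated caspase-3/7 detected with the CellEvent probe. Staurosporine 10.0 μM served as reference inducer. Mean ± SEM (n = 3). Two-way ANOVA with Dunnett's test.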

Homo sapiens [25] = species: Homo sapiens; assay: Cytotoxicity against human GIN8 cells assessed as cell viability at 5 ug/ml measured after 48 hrs using compound suspended in PBS by Prestoblue assay; type: functional, cell-based; procedure, shortened: as §4
[26] = Apparent water solubility of the compound in PBS formulated with 900 ug/ml polymer PVPVA at 100 ug/ml by UV-Visible spectral analysis; type: physicochemical; details: buffer
Homo sapiens [27] = species: Homo sapiens; assay: Cytotoxicity against human GCE28 cells assessed as reduction in cell viability at 5 ug/ml measured after 48 hrs using compound dissolved in DMSO by Prestoblue assay; type: functional, cell-based; procedure, shortened: as §4
[28] = Synergistic cytotoxicity against human GIN8 cells assessed as combination index measured after 48 hrs in presence of 3-(4-chlorophenyl)-1-(2-chloro-2-phenylethyl)pyrazolo[3,4-d]pyrimidin-4-amine by Chou-Talalay assay; type: functional
Procedure, shortened: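 Two kinase inhibitors were combined at a 1:1 molar ratio, diluted in DMEM with 10% FBS, and incubated with the GBM cells for 48 h. Viability was read by PrestoBlue. Combination index values were calculated from three independent IC50 experiments (n = 3) and are reported as mean ± SD.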

Homo sapiens [29] = species: Homo sapiens; assay: Induction of apoptosis in human GIN28 cells assessed as increase in caspase 3/7 activation at 12.5 uM measured after 48 hrs by CellEvent caspase 3/7 probe based fluorescence analysis; type: functional, cell-based; procedure, shortened: as §5
Homo sapiens [30] = species: Homo sapiens; assay: Cytotoxicity against human GIN28 cells assessed as reduction in cell viability at 5 ug/ml measured after 48 hrs using compound dissolved in DMSO by Prestoblue assay; type: functional, cell-based; procedure, shortened: as §4

ClC(Cn1ncc2c(Nc3cccc(Br)c3)nc(SCCN3CCOCC3)nc21)c1ccccc1 (stereo not given)
Activity (Homo sapiens [1]): Active
Activity (Homo sapiens [2]): inactive
IC50 [3]: 7.7 µM
Activity (Homo sapiens [4]): Active
Activity (Homo sapiens [5]): Active
CI [6]: 0.9
Activity (Homo sapiens [7]): Active
solubility [8]: Soluble
Activity (Homo sapiens [9]): Active
Activity (Homo sapiens [10]): Active
Activity (Homo sapiens [11]): Active
Activity (Homo sapiens [12]): inactive
IC50 [13]: 11.2 µM
Activity (Homo sapiens [14]): Active
Activity (Homo sapiens [15]): Active
Activity (Homo sapiens [16]): inactive
Activity (Homo sapiens [17]): Active
Activity (Homo sapiens [18]): Active
Activity (Homo sapiens [19]): Active
Activity (Homo sapiens [20]): Active
Activity (Homo sapiens [21]): Active
Activity (Homo sapiens [22]): Active
CI [23]: 0.76
Activity (Homo sapiens [24]): Active
Activity (Homo sapiens [25]): inactive
solubility [26]: Soluble
Activity (Homo sapiens [27]): Active
CI [28]: 0.53
Activity (Homo sapiens [29]): Active
Activity (Homo sapiens [30]): Active
